Measurements gathered from unrelated publications.
Protocols differ between the studies behind these lines.

| Structure (SMILES) | target or system | assay | test system | conditions | quantity | result |
| --- | --- | --- | --- | --- | --- | --- |
| Cn1cc2c3c1C(=O)C(N)=CC3=NCC2 | HCT-116 | cell growth or viability, MTT | – | 72 h | CC50 | 2000 nM |
| C#CCN(C)CCCCCCOCc1ccc(CN(C)c2c3c(nc4ccccc24)CCCC3)cc1 | – | – | male Sprague-Dawley rat, plasma | intravenous, 1 mg/kg | AUC(0-inf) | 0.17 µg·h/mL |
| CC(=O)c1c([O-])cc(C)oc1=O.[Na+] | – | – | rat, serum | oral, 200 mg/kg | AUC(0-t) | 3190 µg·h/mL |
| Cn1c2cccc(=O)c-2nc2ccccc21 | – | – | PAMPA | 40 µM, 5 h, pH 7.4 | Papp | 8.6 ×10⁻⁶ cm/s |
| [2H]C([2H])([18F])[C@]([2H])(N)C(=O)O | U-87 MG | – | bone | 110 min, tumour-bearing | tracer uptake | 1.73 %ID/g |
| Cn1cc2c3c1C(=O)C(N)=CC3=[N+](C)CC2 | HCT-116 | cell growth or viability, MTT | – | 72 h | CC50 | 1000 nM |
| COCC1=N[C@@]2(O)[C@H](C(=O)N(C)OC)[C@@H](c3ccccc3)[C@]3(c4ccc(OC)cc4)Oc4cc(OC)cc(OC)c4[C@]23N1 | – | – | PAMPA | 50 µM, 30 min, pH 7.4 | Papp | 783 ×10⁻⁶ cm/s |
| C[C@]12CC[C@H]3[C@@H](CC=C4CC(O)CC[C@@]43CO)[C@@H]1CCC2O (some centres unmarked) | – | – | rat, plasma | intravenous, 1 mg/kg | AUC | 0.167 µg·h/mL |
